Assay results gathered from unrelated publications.
Each line is one published result; the experiments were not run side by side.
Organism: Bacillus cereus

Compound | observed | method | strain | endpoint | value
CN[C@H](CC(C)C)C(=O)N[C@H]1C(=O)N[C@@H](CC(N)=O)C(=O)N[C@H]2C(=O)N[C@H]3C(=O)N[C@H](C(=O)N[C@H](C(=O)O)c4cc(O)cc(O)c4-c4cc3ccc4O)[C@H](O)c3ccc(c(Cl)c3)Oc3cc2cc(c3O[C@@H]2O[C@H](CO)[C@@H](O)[C@H](O)[C@H]2O[C@H]2C[C@](C)(N)[C@H](O)[C@H](C)O2)Oc2ccc(cc2Cl)[C@H]1O | microbial growth | broth dilution | ATCC13061 | MIC | 1 µg/mL
O=C(Nc1ccc(S(=O)(=O)c2nccs2)cc1)c1cc(N=Nc2nccs2)ccc1O | microbial growth | broth dilution | – | MIC | 200 µg/mL
Nc1ccc(-c2nc(-c3ccc(Oc4ccc(C(F)(F)F)cc4)cc3)no2)cc1 | microbial growth | broth dilution | ATCC13061 | MIC | 4 µg/mL
O=C1NC(=S)S/C1=C\c1ccc(-c2ccc(N(c3ccccc3)c3ccccc3)cc2)cc1 | microbial killing | broth dilution | ATCC10876 | MBC | > 1000 µg/mL
CC(=O)NC[C@H]1CN(c2ccc(N3CCOCC3)c(F)c2)C(=O)O1 | microbial growth | broth dilution | ATCC13061 | MIC | 1 µg/mL
CO[C@H]1O[C@H](COC(c2ccccc2)(c2ccccc2)c2ccccc2)[C@@H](OC(=O)c2ccc(C(C)(C)C)cc2)[C@H](OC(=O)c2ccc(C(C)(C)C)cc2)[C@H]1OC(=O)c1ccc(C(C)(C)C)cc1 | microbial growth | broth dilution | – | MIC | 0.75 µg/mL
O=C(O)c1cn(C2CC2)c2cc(N3CCNCC3)c(F)cc2c1=O | microbial growth | – | – | MIC | 1.56 µM
O=C(O)CN1C(=O)/C(=C/c2ccc(-c3ccc(N(c4ccccc4)c4ccccc4)cc3)c3ccccc23)NC1=S | microbial growth | broth dilution | ATCC10876 | MIC | > 1000 µg/mL
CNC(=O)[C@@H](C)[C@H]1C(=O)/C(=C(O)/C=C/C(C)=C/[C@@H](C)[C@H]2O[C@@]3(C)O[C@H](C=C[C@@]34CO4)[C@@H]2C)C(=O)N1[C@@H]1CC[C@H](O)[C@H](C)O1 | microbial growth | – | – | MIC | > 100 µM
O=C(O)CN1C(=O)/C(=C/c2c3ccccc3c(-c3ccc(N(c4ccccc4)c4ccccc4)cc3)c3ccccc23)SC1=S | microbial killing | broth dilution | ATCC10876 | MBC | > 1000 µg/mL
